Assay results gathered from unrelated publications.
Protocols differ between the studies behind these lines.
Target: Serine/threonine-protein kinase pim-3 (PIM3, Homo sapiens, UniProt Q86V86)

O=C(Nc1cnn(-c2csc(C(=O)NC3COC3)c2)c1)Nc1c(F)cccc1Cl  remaining activity (enzyme activity, inhibitor; 5 µM): 73.9%
CCC(=O)N[C@H]1CC[C@@H](C(=O)N(C)c2ccc(-c3nc4ccccc4o3)cc2)C1  remaining binding (cell-free assay, competition with immobilised ligand; 1 µM): 100%
CCN(CC)CCNC(=O)c1c(C)[nH]c(/C=C2\C(=O)Nc3ccc(F)cc32)c1C  inhibition (enzyme activity, inhibitor; 0.3 µM): -17%
COc1cc(Nc2c(C#N)cnc3cc(OCCCN4CCN(C)CC4)c(OC)cc23)c(Cl)cc1Cl  remaining signal (cell-free assay; 0.5 µM): 97.7%
Cc1ccc(NC(=O)c2ccc(C)c(C(F)(F)F)c2)cc1C#Cc1nn(C2CCC(O)CC2)c2ncnc(N)c12 (stereo not shown)  remaining signal (cell-free assay; 10 µM): 99%
CS(=O)(=O)Nc1cccc(-c2csc(NC(=O)CSc3nc4nccnc4c(=O)n3CCc3ccccc3)n2)c1  inhibition (enzyme activity, inhibitor; 10 µM): 1%
Cc1cnc(NC2CCOCC2)nc1-n1cnc(C(=O)NC(CN)c2cc(F)cc(Cl)c2)c1 (stereo not shown)  remaining activity (enzyme activity, inhibitor, radiometric; 1 µM): 95%
CC(=O)N1CCC(c2ccc(C(=O)NC3=NCCN3)cc2C(F)(F)F)CC1  remaining binding (cell-free assay, competition with immobilised ligand; 1 µM): 100%
COc1cc(/C=C/C(=O)CC(=O)/C=C/c2ccc(O)c(OC)c2)ccc1O  activity vs control (enzyme activity, inhibitor; 1 µM): 12%
CNC(=O)c1cc(Oc2ccc(NC(=O)Nc3ccc(Cl)c(C(F)(F)F)c3)cc2)ccn1  inhibition (enzyme activity, inhibitor; 0.3 µM): -12%
FC(F)(F)c1ccc2c(c1)nc(-c1cccnc1)n2C1CC1  remaining binding (cell-free assay, competition with immobilised ligand; 1 µM): 100%
COc1cc(Nc2cnc(C#N)c(O[C@H](C)CN(C)C)n2)ncc1-c1cnn(C)c1  remaining activity (enzyme activity, inhibitor, radiometric; 10 µM): 17%
FC(F)c1nc2ccccc2n1-c1nc(N2CCOCC2)nc(N2CCOCC2)n1  remaining activity (enzyme activity, inhibitor; 10 µM): 76%
CCN(CC)c1ccc(C2=NNC(=O)CC2C)cc1[N+](=O)[O-] (stereo not shown)  remaining activity (enzyme activity, inhibitor; 10 µM): 96%
Nc1nc(Nc2ccccc2)sc1C(=O)c1c(F)cccc1F  remaining activity (enzyme activity, inhibitor; 10 µM): 69%
Cn1c(=O)n(-c2ccc(C(C)(C)C#N)cc2)c2c3cc(-c4cnc5ccccc5c4)ccc3ncc21  remaining activity (enzyme activity, inhibitor; 10 µM): 87%
O=C(Nc1cnn(-c2csc(C(=O)NC3COC3)c2)c1)Nc1ccccc1Cl  remaining activity (enzyme activity, inhibitor; 5 µM): 61.2%
O=C(O)[C@H]1[C@H](Cn2nnc3ccccc3c2=O)CC[C@@H]1C(=O)c1ccc(OCCC2CCOCC2)cc1  remaining binding (cell-free assay, competition with immobilised ligand; 1 µM): 86%
CC/C(=N\NC(=O)NCc1cccc(O)c1)c1ccc(O)c(C)c1O  inhibition (enzyme activity, inhibitor; 0.1 µM): 4.6%
Cc1cc(C)c(-n2ccn3nc(-c4cccnc4)cc23)cc1NC(=O)c1cc(C#N)cc(S(F)(F)(F)(F)F)c1  remaining binding (cell-free assay, competition with immobilised ligand; 0.1 µM): 83.1%
COc1cc2c(N3CCN(C(=O)Nc4ccc(OC(C)C)cc4)CC3)ncnc2cc1OCCCN1CCCCC1  remaining signal (cell-free assay; 0.5 µM): 100%
O=C(NCc1ncc(C(F)(F)F)cc1Cl)c1ccc2c(c1)C1(CCS(=O)(=O)CC1)[C@H](C1CC1)N2S(=O)(=O)c1ccc(F)cc1  remaining binding (cell-free assay, competition with immobilised ligand; 1 µM): 100%
Cc1ccc(C(=O)Nc2ccc(CN3CCN(C)CC3)c(C(F)(F)F)c2)cc1C#Cc1cnc2cccnn12  remaining activity (enzyme activity, inhibitor; 23.5 nM): 100%
CC(C)(C)c1nc(-c2cccc(NS(=O)(=O)c3c(F)cccc3F)c2F)c(-c2ccnc(N)n2)s1  remaining activity (enzyme activity, inhibitor, radiometric; 1 µM): 100%
CS(=O)(=O)NCC[C@H](NC(=O)c1cncc2c1cnn2-c1ccc(F)cc1)c1ccnc(S(C)(=O)=O)c1  remaining binding (cell-free assay, competition with immobilised ligand; 1 µM): 100%
N#CCCc1ccc2c(c1)-c1[nH]c3ccc([N+](=O)[O-])cc3c1CC(=O)N2  remaining signal (cell-free assay; 0.5 µM): 70.9%
CC(=O)C1=C(C)N(c2cccc(C(F)(F)F)c2)C(=O)N[C@@H]1c1ccc(C#N)nc1  remaining binding (cell-free assay, competition with immobilised ligand; 1 µM): 100%
CCCOc1ccc(OC)c(F)c1C(=O)c1ccc(C(=O)N[C@@H]2CNC[C@H]2NC(=O)c2ccc3[nH]ncc3c2)cc1  remaining activity (enzyme activity, inhibitor; 10 µM): 97%
